Only some compounds are listed: those with a hit (about 2.2% of all), similar ones and a draw of the others.
M5 PAM – positive allosteric modulators of human muscarinic M5 receptor; P08912; CHO-K1 hM5, Fluo-8 calcium, ACh EC20 PAM; 0% = ACh EC20, 100% = ACh EC100; activation, % at 3 µM; 0.3% of 360,000 active; AID 624038;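 active = activation above the run cutoff, the mean activation of all test compounds plus 3 SD, cut at about 18% in these data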
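Assay system: CHO-K1 hM5 cells / Incubation: Fluo-8 loading 80 min at 37 °C plus 30 min room temperature / Technique: Fluo-8 calcium dye fluorescence, kinetic read / Repeats: single replicate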
M5 ag – agonists of human muscarinic M5 receptor (CHRM5); P08912; CHO-K1 hM5 cells, Fluo-8 calcium fluorescence; 0% DMSO wells, 100% maximal acetylcholine response; activation, % at 3 µM; 0.19% of 360,000 active; AID 624037;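 active = activation above the run's mean over test compounds plus 3 SD, cut at about 23% in these data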;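 note: signal is peak over basal fluorescence ratio across the kinetic read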
CHRM1 PAM – positive allosteric modulators of human M1 muscarinic receptor; 0.088% of 360,000 active; P11229; CHO-K1 hM1, Fluo-8 calcium fluorescence, ACh EC20; 0% = ACh EC20, 100% = maximal ACh; activation, % at 3 µM; in the data active = activation above about 19%, passing the limit was not always enough
Target sequence (P11229 whole entry, looked up): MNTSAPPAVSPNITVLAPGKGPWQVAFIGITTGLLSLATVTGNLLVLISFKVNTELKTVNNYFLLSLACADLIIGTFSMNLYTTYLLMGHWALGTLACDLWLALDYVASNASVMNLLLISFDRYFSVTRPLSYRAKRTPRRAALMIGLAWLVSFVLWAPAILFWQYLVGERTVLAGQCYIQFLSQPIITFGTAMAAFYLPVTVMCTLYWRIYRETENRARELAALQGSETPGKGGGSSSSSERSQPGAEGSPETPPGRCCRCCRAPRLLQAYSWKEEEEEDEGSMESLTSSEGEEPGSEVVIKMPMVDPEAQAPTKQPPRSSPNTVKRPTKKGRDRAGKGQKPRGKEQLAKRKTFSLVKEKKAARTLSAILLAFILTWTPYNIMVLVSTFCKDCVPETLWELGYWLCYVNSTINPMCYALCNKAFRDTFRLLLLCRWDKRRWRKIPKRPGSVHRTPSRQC
CHRM1 antagonist – human CHRM1 antagonism. P11229. CHO-K1 hM1, Fluo-8 calcium fluorescence, ACh EC80 antagonist. inhibition, % at 3 µM. 1.3% of 360,000 active;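 active = percent inhibition above its own plate's cutoff, namely the mean of that plate's compound wells plus 3 SD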;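 note: peak over basal fluorescence ratio during 140 s after agonist addition; 0% = ACh EC80 plus DMSO and 100% = DMSO alone without agonist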
M1 ag – activates human CHRM1 receptor; P11229; CHO-K1 hM1, Fluo-8 calcium fluorescence, agonist mode; 0% DMSO, 100% acetylcholine EC100; activation, % at 3 µM; 0.33% of 360,000 active;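 active = activation above the run's mean compound activation plus 3 SD, cut at about 16% in these data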;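 note: peak over basal fluorescence ratio within a 140 s kinetic read after compound addition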
M5 antag – antagonists of human muscarinic M5 receptor (CHRM5); CHO-hM5 cells, Fluo-8 calcium fluorescence, ACh EC80; inhibition, % at 3 µM; 0.59% of 360,000 active;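 active = inhibition above a per-plate cutoff, the mean of that plate's test compounds plus 3 SD, cut at about 27% in these data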;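 note: 0% = acetylcholine EC80 with DMSO and 100% = DMSO without agonist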
* hit, by the source's call; · = no result given.

SMILES | M5 PAM | M5 ag | CHRM1 PAM | CHRM1 antagonist | M1 ag | M5 antag
CN1CCN(CCn2c(=S)[nH]c3ccccc3c2=O)CC1 | -17.8 | -5.9 | -19.7 | 23.5 | -9.1 | 33.0*
CN1CCN(c2ccc(NC(=O)c3cccc(S(=O)(=O)N4CCCC4)c3)cc2)CC1 | -14.8 | -1.4 | -26.2 | 46.6* | -8.4 | 6.5
COc1ccc(NS(=O)(=O)c2ccc3c(c2)NC(=O)CO3)c(OC)c1 | 9.8 | 3.0 | 0.4 | -3.7 | -0.5 | 5.9
CCOC(=O)NN1C(=O)c2ccccc2NC1c1ccc(OC)c(OC)c1 (configuration not stated) | 0.8 | 1.3 | 4.8 | -5.6 | -3.8 | 4.3
Fc1cccc(NC(=S)NC2CCCCCCC2)c1 | -16.9 | 4.0 | -6.8 | 13.6 | 4.3 | 27.3*
COC(=O)c1c(N2C(=O)CC(Sc3ccccc3C(=O)O)C2=O)sc2c1CCCC2 (configuration not stated) | -3.6 | -1.7 | -10.6 | 14.9 | -5.6 | 0.4
CCOC(=O)c1ccc(N=c2scc(C)n2CC)cc1 | -5.6 | -8.3 | -23.4 | 10.4 | -9.2 | 15.8
O=C(NCC(=O)N1CCN(Cc2ccc3c(c2)OCO3)CC1)c1ccccc1F | 3.6 | 4.1 | -0.1 | 2.0 | 0.4 | 9.9
O=C(NCc1ccccc1F)c1ccc2c(c1)OCCO2 | 1.5 | 1.5 | 0.9 | -5.4 | -3.5 | -3.1
CN(Cc1ccccc1)C1CCN(Cc2ccccc2[N+](=O)[O-])CC1 | -14.9 | -20.8 | -26.8 | 89.6* | -8.2 | 10.6
O=C(c1ccccc1Sc1cccc2ccccc12)N1CCOCC1 | 7.6 | -3.1 | 3.2 | -22.7 | -1.4 | -9.5
COc1ccc(NC(=O)/C(Cl)=C(/Cl)S(=O)Cc2ccccc2)cn1 (configuration not stated) | 15.8 | 14.8 | 5.9 | 23.9 | 3.9 | 41.8*
O=C(NN1C(=O)C2C3C=CC(C3)C2C1=O)c1ccccc1 (configuration not stated) | -1.8 | -1.4 | 8.8 | -8.7 | -3.4 | -2.2
O=C(Nc1ccc(N2CCOCC2)cc1)c1cccc(S(=O)(=O)N2CCCC2)c1 | 7.7 | -4.0 | -29.0 | 33.6* | -11.5 | -6.6
O=C(CSc1nnnn1-c1cccc(F)c1)NC1CC1 | 19.0* | 1.0 | 14.7 | -5.6 | 3.1 | 2.6
O=C(CN1C(=O)c2ccccc2S1(=O)=O)c1ccc2c(c1)OCCO2 | 21.5* | 1.9 | 25.6 | -30.8 | -2.2 | -15.6
CN(c1ccccc1)S(=O)(=O)c1cccc(NC(=O)c2ccc3ncsc3c2)c1 | -31.4 | -2.9 | -4.4 | 7.2 | 1.8 | 19.0
COc1ccc(-c2ccc(SCC(=O)Nc3nccs3)nn2)cc1OC | -12.0 | 5.3 | -12.5 | 34.9* | -1.3 | 5.2
COc1cc(CN2CCC(n3nccc3NC(=O)c3ccccc3OC)CC2)ccc1F | -0.6 | -2.9 | 3.9 | -17.3 | -4.9 | -8.5
O=C(NCCCN1CCOCC1)c1ccc2c(c1)N(Cc1cccc(Cl)c1)C(=O)CS2 | -13.4 | -7.0 | -31.8 | 65.5* | -10.9 | 9.5
CC(O)CN(CC(C)O)c1ccc2c(c1)Cc1cc([N+](=O)[O-])ccc1-2 (configuration not stated) | -36.6 | 527.0* | -29.5 | 70.7* | 133.7* | 72.8*
Cc1ccc(NC(=S)NC(=O)Cc2ccccc2)c(O)c1 | -8.5 | 14.0 | 5.6 | -4.4 | 17.9* | 2.6
CSCCC(NC(=O)/C(=C/c1ccco1)NC(=O)c1ccco1)C(=O)O (configuration not stated) | 0.7 | 1.2 | 12.6 | -13.0 | -3.8 | 0.7
COc1cccc(/C=C2\CCCCC2=O)c1 | 31.2* | -0.3 | 20.2 | -10.3 | -0.2 | -25.9
COc1ccccc1N1CCN(C(=O)c2c(-c3c(F)cccc3Cl)noc2C)CC1 | -18.5 | 3.7 | -5.4 | 2.0 | 1.0 | 0.6
